“And” between values parts separate entries of the source, which are not always exact repeats. Equal entries are not always repeated.
Key:
Format in all cases: toxicity, cell-based
Fibroblast = assay: Multiplex assay against human fibroblast; conditions: 10 µM, compound concentration 10 uM, number of replicates 2
Procedure, shortened: (§1)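 Values for tubulin, mitochondrial-mass and membrane-permeability phenotypes are per cents of cells with healthy nuclei. These cells were identified by CellPathfinder machine-learning gating of live cells that had been stained at seeding with Hoechst33342, BioTracker Green Microtubule Cytoskeleton Dye, MitoTracker Red and Annexin V Alexa Fluor 680 and imaged on a CQ1 microscope at 37°C and 5% CO2 after compound addition. The gating first set Hoechst high-intensity objects apart from normal cells, then split normal cells into healthy, pyknosed or fragmented nuclei, and pyknosed cells into mitotic or apoptotic.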

HEK-293T = assay: Multiplex assay against HEK293T; conditions: human, 10 µM, compound concentration 10 uM, number of replicates 2; procedure, shortened: as §1
U2OS = assay: Multiplex assay against U2OS; conditions: human, 10 µM, compound concentration 10 uM, number of replicates 2; procedure, shortened: as §1

CNC(=O)c1nn(C)c2c1C(C)(C)Cc1cnc(Nc3ccc(N4CCN(C)CC4)cc3)nc1-2 [MILCICLIB]
Population Apoptotic (%) (Fibroblast; 12 h): 44% and 41% and 38% and 43% | Population Fragmented Nuclei (%) (Fibroblast; 12 h): 8% and 14% and 10% and 12% | Population Healthy Nuclei (%) (Fibroblast; 12 h): 78% and 69% and 75% and 76% | Population Hoechst High Intensity Objects (%) (Fibroblast; 12 h): 0% | Population Membrane Permeable-Phenotype (%) (Fibroblast; 12 h): 10% and 5% and 9% and 11% | Population Mitochondria Different-Phenotype (%) (Fibroblast; 12 h): 6% and 10% and 4% | Population Mitotic Cells (%) (Fibroblast; 12 h): 56% and 58% and 61% | Population Normal (%) (Fibroblast; 12 h): 99% and 100% | Population Pyknosed Nuclei (%) (Fibroblast; 12 h): 12% and 16% and 13% and 10% | Population Tubulin-Different-Phenotype (%) (Fibroblast; 12 h): 77% and 75% and 67% and 55% | Total Cell Count (Fibroblast; 12 h): 202 and 150 and 248 and 210 | Population Apoptotic (%) (Fibroblast; 24 h): 50% and 39% and 52% | Population Fragmented Nuclei (%) (Fibroblast; 24 h): 18% and 13% and 19% | Population Healthy Nuclei (%) (Fibroblast; 24 h): 71% and 74% and 70% and 73% | Population Hoechst High Intensity Objects (%) (Fibroblast; 24 h): 0% | Population Membrane Permeable-Phenotype (%) (Fibroblast; 24 h): 6% and 0% and 4% and 3% | Population Mitochondria Different-Phenotype (%) (Fibroblast; 24 h): 7% and 9% and 11% and 6% | Population Mitotic Cells (%) (Fibroblast; 24 h): 50% and 60% and 47% | Population Normal (%) (Fibroblast; 24 h): 99% and 100% | Population Pyknosed Nuclei (%) (Fibroblast; 24 h): 9% and 12% and 7% | Population Tubulin-Different-Phenotype (%) (Fibroblast; 24 h): 75% and 71% and 65% and 55% | Total Cell Count (Fibroblast; 24 h): 250 and 149 and 287 and 240 | Population Apoptotic (%) (Fibroblast; 48 h): 60% and 63% and 72% and 73% | Population Fragmented Nuclei (%) (Fibroblast; 48 h): 16% and 21% and 20% and 22% | Population Healthy Nuclei (%) (Fibroblast; 48 h): 71% and 58% and 67% and 63% | Population Hoechst High Intensity Objects (%) (Fibroblast; 48 h): 0% | Population Membrane Permeable-Phenotype (%) (Fibroblast; 48 h): 7% and 6% and 3% and 2% | Population Mitochondria Different-Phenotype (%) (Fibroblast; 48 h): 11% and 9% and 13% and 6% | Population Mitotic Cells (%) (Fibroblast; 48 h): 40% and 36% and 27% and 26% | Population Normal (%) (Fibroblast; 48 h): 100% | Population Pyknosed Nuclei (%) (Fibroblast; 48 h): 12% and 20% and 13% | Population Tubulin-Different-Phenotype (%) (Fibroblast; 48 h): 66% and 57% and 56% and 48% | Total Cell Count (Fibroblast; 48 h): 241 and 162 and 294 and 249 | Population Apoptotic (%) (HEK-293T; 12 h): 71% and 63% and 94% and 80% | Population Fragmented Nuclei (%) (HEK-293T; 12 h): 2% and 5% and 0% | Population Healthy Nuclei (%) (HEK-293T; 12 h): 86% and 83% and 89% and 90% | Population Hoechst High Intensity Objects (%) (HEK-293T; 12 h): 16% and 14% and 15% and 12% | Population Membrane Permeable-Phenotype (%) (HEK-293T; 12 h): 3% and 1% and 0% and 2% | Population Mitochondria Different-Phenotype (%) (HEK-293T; 12 h): 81% and 80% and 79% and 71% | Population Normal (%) (HEK-293T; 12 h): 83% and 85% and 84% and 87% | Population Pyknosed Nuclei (%) (HEK-293T; 12 h): 10% and 7% and 8% | Population Tubulin-Different-Phenotype (%) (HEK-293T; 12 h): 94% and 95% and 91% | Total Cell Count (HEK-293T; 12 h): 247 and 254 and 304 and 272 | Population Apoptotic (%) (HEK-293T; 24 h): 73% and 83% and 95% and 70% | Population Fragmented Nuclei (%) (HEK-293T; 24 h): 3% and 4% and 1% | Population Healthy Nuclei (%) (HEK-293T; 24 h): 91% and 89% and 88% and 93% | Population Hoechst High Intensity Objects (%) (HEK-293T; 24 h): 16% and 15% and 14% | Population Membrane Permeable-Phenotype (%) (HEK-293T; 24 h): 2% and 0% and 1% | Population Mitochondria Different-Phenotype (%) (HEK-293T; 24 h): 86% and 85% and 82% and 78% | Population Normal (%) (HEK-293T; 24 h): 83% and 84% and 85% | Population Pyknosed Nuclei (%) (HEK-293T; 24 h): 5% and 6% | Population Tubulin-Different-Phenotype (%) (HEK-293T; 24 h): 93% and 92% and 90% | Total Cell Count (HEK-293T; 24 h): 355 and 365 and 395 | Population Apoptotic (%) (HEK-293T; 48 h): 82% and 77% and 88% and 76% | Population Fragmented Nuclei (%) (HEK-293T; 48 h): 3% and 1% | Population Healthy Nuclei (%) (HEK-293T; 48 h): 90% and 88% and 93% | Population Hoechst High Intensity Objects (%) (HEK-293T; 48 h): 19% and 16% and 11% and 14% | Population Membrane Permeable-Phenotype (%) (HEK-293T; 48 h): 2% and 1% and 0% | Population Mitochondria Different-Phenotype (%) (HEK-293T; 48 h): 91% and 90% and 94% and 89% | Population Mitotic Cells (%) (HEK-293T; 48 h): 17% and 22% and 12% and 23% | Population Normal (%) (HEK-293T; 48 h): 80% and 83% and 88% and 85% | Population Pyknosed Nuclei (%) (HEK-293T; 48 h): 5% and 8% and 6% and 4% | Population Tubulin-Different-Phenotype (%) (HEK-293T; 48 h): 93% and 89% and 88% | Total Cell Count (HEK-293T; 48 h): 395 and 386 and 413 and 401 | Population Apoptotic (%) (U2OS; 12 h): 66% and 80% and 69% and 62% | Population Healthy Nuclei (%) (U2OS; 12 h): 67% [middle of 4 runs] | Population Hoechst High Intensity Objects (%) (U2OS; 12 h): 0% | Population Mitochondria Different-Phenotype (%) (U2OS; 12 h): 50% and 57% and 45% and 40% | Population Mitotic Cells (%) (U2OS; 12 h): 33% and 19% and 30% and 37% | Population Normal (%) (U2OS; 12 h): 100% and 99% | Population Pyknosed Nuclei (%) (U2OS; 12 h): 39% [middle of 4 runs] | Population Tubulin-Different-Phenotype (%) (U2OS; 12 h): 85% and 92% and 76% and 74% | Population Apoptotic (%) (U2OS; 24 h): 85% and 89% and 80% | Population Healthy Nuclei (%) (U2OS; 24 h): 50% [middle of 4 runs] | Population Hoechst High Intensity Objects (%) (U2OS; 24 h): 0% | Population Mitochondria Different-Phenotype (%) (U2OS; 24 h): 78% and 64% and 65% and 59% | Population Mitotic Cells (%) (U2OS; 24 h): 14% and 10% and 19% | Population Normal (%) (U2OS; 24 h): 100% and 99% | Population Pyknosed Nuclei (%) (U2OS; 24 h): 57% and 43% and 45% and 36% | Population Tubulin-Different-Phenotype (%) (U2OS; 24 h): 78% and 92% and 77% and 69% | Population Apoptotic (%) (U2OS; 48 h): 93% and 84% and 92% and 89% | Population Healthy Nuclei (%) (U2OS; 48 h): 26% [middle of 4 runs] | Population Hoechst High Intensity Objects (%) (U2OS; 48 h): 0% and 1% | Population Membrane Permeable-Phenotype (%) (U2OS; 48 h): 28% and 36% and 26% | Population Mitochondria Different-Phenotype (%) (U2OS; 48 h): 100% and 54% and 69% | Population Mitotic Cells (%) (U2OS; 48 h): 6% and 15% and 7% and 10% | Population Normal (%) (U2OS; 48 h): 100% and 98% | Population Pyknosed Nuclei (%) (U2OS; 48 h): 76% and 42% and 68% and 57% | Population Tubulin-Different-Phenotype (%) (U2OS; 48 h): 71% and 81% and 77%
